Experimental data taken from publication PMC11162967 (International Journal of Nanomedicine, 2024).
Values after ≈ are worked out from the molar mass of the structure shown.

Experiments:
HUA model mice = assay: Anti-hyperuricemia study in HUA mice model; type: in vivo, ICR mice; settings: oral 30 mg/kg luteolin for 2 weeks, compared with HUA group
Method in brief: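 Male ICR mice, n=8 per group. Hyperuricemia induced by daily intraperitoneal potassium oxonate 300 mg/kg plus hypoxanthine 300 mg/kg in normal saline for seven consecutive days. Test compound given by gavage in normal saline at 30 mg/kg luteolin-equivalent for 2 weeks, including 1-week pretreatment. Vehicle and febuxostat 10 mg/kg (oral, one week) controls. Serum uric acid measured by commercial kit at end; one-way ANOVA.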

Caco-2 cells [1] = assay: Cytotoxicity study on Caco-2 cells; type: cell-based; settings: under the experimental conditions (Figure S4)
Caco-2 cells [2] = assay: Cellular uptake mechanisms with endocytosis inhibitors; type: in vitro ADME
Method in brief: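 Caco-2 cells seeded at 2.5×10^4 per well, cultured 14 days. Then rinsed and given test compound at 30 μM luteolin, 4 h at 37°C. Washed, lysed by ultrasonication, luteolin by HPLC normalised to BCA protein. Compared with uninhibited control.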

In vitro dissolution = type: physicochemical; settings: 37°C
Caco-2 cells [3] = assay: Cellular uptake in Caco-2 cell monolayer; type: in vitro ADME; settings: Caco-2, 30 μM luteolin, 37°C, 4 h
Saturated solubility = type: physicochemical; settings: ultrapure water
Method in brief: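 Excess test material added to 5 mL ultrapure water, shaken 24 h at 37°C. Undissolved drug removed by centrifugation (12,000 rpm, 30 min) and 0.22 μm filtration. Filtrate concentration measured by HPLC. n=3, mean ± SD.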

effect of chlorpromazine, indomethacin, or colchicine on cellular uptake (Caco-2 cells [2]; Caco-2 pretreated with inhibitor 1 h): no significant change
effect of sodium azide on cellular uptake (Caco-2 cells [2]; Caco-2 pretreated with sodium azide 650 μg/mL 1 h): significantly reduced
drug dissolved (cumulative dissolution) (In vitro dissolution; SGF pH 1.2 with 0.5% Tween 80, within 3 min): 25.78%
drug dissolved (cumulative dissolution) (In vitro dissolution; SIF pH 6.8 with 0.5% Tween 80, within 3 min): 48.47%
solubility at 24 h (Saturated solubility): 0.94 ± 0.07 µg/mL (≈ 3.28 µM)
SMILES: O=c1cc(-c2ccc(O)c(O)c2)oc2cc(O)cc(O)c12 [LUT, Luteolin]
serum UA level reduction (HUA model mice): 51.67%
viability of Caco-2 cells (Caco-2 cells [1]): did not affect the viability
cellular uptake (Caco-2 cells [3]): 25.89 ± 4.94 μg luteolin/mg cellular protein
